Here are results for seven compounds from ChEMBL document CHEMBL1146075, “Synthesis and anti-BVDV activity of acridones as new potential antiviral agents” (J Med Chem, 2006).

Assay [1] deals with Bovine viral diarrhea virus 1. The experiment in a line: Antiviral activity against BVDV NADL in MDBK cells. Type of assay: functional, organism-based. The settings on record: Bovine viral diarrhea virus isolates and strains. Summed up: (§1)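 MDBK cells seeded 20 × 10^3/well in MEM with 5% heat-inactivated FCS, confluent after 24 h; serial 3-fold compound dilutions added, then virus at MOI 0.5 (line 2: NADL F224S mutant). 5 days at 37 °C, then ethanol fixation and Giemsa staining. CPE scored microscopically 0–10 per well. EC50 by logarithmic interpolation; mean ± SD of at least three experiments.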

Assay [2] relates to MDBK441. The assay is described as follows: Cytotoxicity against MDBK cells. Type of assay: functional. The settings on record: Bos taurus. An outline of the steps:
(§2)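 Cells seeded the day before, then given serial compound dilutions and left to proliferate 3 days at 37 °C. MDBK: 10^4/well in MEM-FCS. Huh 5-2: 5 × 10^3/well in complete DMEM. Cell number read by MTS/PMS. CC50 is the concentration inhibiting cell growth by 50%.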

The test system of assay [3] is MDBK441. The experiment in a line: Selectivity index (CC50/EC50) for inhibition of BVDV NADL in MDBK cells. Type of assay: functional. Summed up:
(§3)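 SI = CC50/EC50. EC50 comes from a 5-day Giemsa-stained CPE assay in MDBK cells at MOI 0.5; CC50 from a 3-day MTS/PMS proliferation assay. Means of at least three experiments. Line 10 uses the NADL F224S mutant.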

The subject of assay [4] is Human alphaherpesvirus 1. The experiment in a line: Antiviral activity against HSV1 KOS in E6SM cells. Type of assay: functional, organism-based.
Assay [5] deals with Human alphaherpesvirus 2. The assay is described as follows: Antiviral activity against HSV2 G in E6SM cells. Type of assay: functional, organism-based.
The subject of assay [6] is Vaccinia virus. The experiment in a line: Antiviral activity against vaccinia virus in E6SM cells. The settings on record: Orthopoxvirus vaccinia. It is filed as functional, organism-based.
In assay [7] the test system is Vesicular stomatitis virus. The assay is described as follows: Antiviral activity against vesicular stomatitis virus in E6SM cells. It is filed as functional, organism-based.
The test system of assay [8] is Human betaherpesvirus 5. The experiment in a line: Antiviral activity against HCMV AD169 in human embryonic lung cells. Type of assay: functional, organism-based.
Assay [9] has as its system Human betaherpesvirus 5. The assay is described as follows: Antiviral activity against HCMV Davis in human embryonic lung cells. It is filed as functional, organism-based.
Assay [10] deals with Respiratory syncytial virus. The experiment in a line: Antiviral activity against respiratory syncytial virus […] in HeLa cells. Type of assay: functional, organism-based.
Assay [11] has as its system Coxsackievirus B4. The experiment in a line: Antiviral activity against coxsackie virus B4 in vero cells. Type of assay: functional, organism-based.
For assay [12], the system named is Human respirovirus 3. The experiment in a line: Antiviral activity against parainfluenza3 virus in vero cells. Type of assay: functional, organism-based.
For assay [13], the system named is Mammalian orthoreovirus 1. The assay is described as follows: Antiviral activity against Reovirus1 in vero cells. It is filed as functional, organism-based.
Assay [14] relates to Sindbis virus. The assay is described as follows: Antiviral activity against sindbis virus in vero cells. Type of assay: functional, organism-based.
In assay [15] the test system is Punta Toro virus. The assay is described as follows: Antiviral activity against Punta Toro virus in vero cells. It is filed as functional, organism-based.
The test system of assay [16] is Human immunodeficiency virus 1. The experiment in a line: Antiviral activity against HIV1 3B in MT4 cells. Type of assay: functional, organism-based.
The test system of assay [17] is Human immunodeficiency virus 2. The experiment in a line: Antiviral activity against HIV2 ROD in MT4 cells. It is filed as functional, organism-based.
Assay [18] deals with Bovine viral diarrhea virus 1. The experiment in a line: Antiviral activity against VP32947-resistant BVDV in MDBK cells. Type of assay: functional, organism-based. The settings on record: Bovine viral diarrhea virus isolates and strains. Summed up: as §1
In assay [19] the test system is MDBK441. The experiment in a line: Selectivity index (CC50/EC50) for inhibition of VP32947-resistant BVDV in MDBK cells. Type of assay: functional. An outline of the steps: as §3
The test system of assay [20] is MDBK441. The experiment in a line: Inhibition of BVDV NADL RNA production in MDBK cells. Type of assay: functional, cell-based. The settings on record: Bos taurus. An outline of the steps:
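Viral RNA came from supernatant, total cellular RNA by kit. One-step TaqMan RT-qPCR: UNG 50 °C 2 min; RT 60 °C 30 min; 95 °C 5 min; 40 cycles of 94 °C 20 s and 62 °C 1 min. Three replicate reactions per sample.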

The test system of assay [21] is MDBK441. The assay is described as follows: Inhibition of BVDV NADL production in MDBK cells. Type of assay: functional, cell-based. Conditions: Bos taurus. Summed up: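 Supernatants were titrated on MDBK cells seeded at 5 × 10^3/well (10–15% confluent). Cells were infected 24 h later with 10-fold serial dilutions and, after 4 days, ethanol-fixed and Giemsa-stained. CPE was read microscopically; titre by Reed–Muench, as CCID50/mL.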

The subject of assay [22] is Huh-5-2. The experiment in a line: Cytotoxicity against human hepatoma Huh5-2 cells. Type of assay: functional. An outline of the steps: as §2

As a reminder, the EC50 is the concentration at which the effect is half-maximal. Low values mean a more potent agent, high ones a less potent agent. By CC50 is commonly meant the concentration that lowers cell viability or growth by half. High values mean lower toxicity to the cells, low ones greater toxicity to the cells.

≈ marks a conversion by molar mass, not a printed value. Calls of active or inactive are those of the source. The calls are words filed in the database; no cut-off is given here. A value given as a limit tells only on which side of the number the result lay.

For the compound `COc1cc(O)c2c(=O)c3cc([N+](=O)[O-])c(Cl)cc3n(C)c2c1`, in assay [1], the EC50 was over 83 µg/mL. Besides, in [2], the 50% cytotoxic concentration (CC50) worked out at 83 µg/mL (≈ 248 µM). In [3], this compound showed a Selectivity index of 1. Besides, the result in [4], in [5], in assay [6], in [7], in assay [8] and in assay [9] was inactive. Further, the result in assay [10], in assay [11], in assay [12], in [13], in assay [14] and in assay [15] was inactive. Moreover, the result in assay [16] and in assay [17] was inactive.

`C[C@@]1(O)[C@H](O)[C@@H](CO)O[C@H]1n1cnc2c(N)ncnc21`: the EC50 in [1] turned out to be 0.22 µg/mL (≈ 0.782 µM); in assay [18], 0.37 µg/mL (≈ 1.32 µM). The compound further came in with a CC50 in assay [2] of over 14 µg/mL. Moreover, the Selectivity index is over 63 in assay [3] and over 38 in [19].

Turning to `COc1cc(O)c2c(=O)c3cc([N+](=O)[O-])c(N4CCN(c5ccccn5)CC4)cc3n(C)c2c1`, the EC50 in assay [1] was over 100 µg/mL. For the same compound, in assay [2], the cytotoxic concentration (CC50) was over 100 µg/mL. This compound also had a Selectivity index in assay [3] of 1. Further, the result in [4], in assay [5], in [6], in assay [7], in assay [8] and in [9] was inactive. For the same compound, the outcome in assay [10], in assay [11], in [12], in [13], in assay [14] and in [15] was inactive. Moreover, the result in assay [16] and in [17] was inactive.

In assay [1], `COc1cc(OC)c2c(=O)c3cc([N+](=O)[O-])c(Cl)cc3n(C)c2c1` had an EC50 of over 100 µg/mL. Further, the CC50 in [2] was over 100 µg/mL. The compound also displayed a Selectivity index in assay [3] of 1. The outcome in [4], in assay [5], in assay [6], in assay [7], in [8] and in assay [9] was inactive. Besides, the outcome in assay [10], in assay [11], in [12], in [13], in assay [14] and in [15] was inactive. For the same compound, the result in [16] and in assay [17] was inactive.

For the compound `CCCN(CCC)CCSc1n[nH]c2c3ccccc3nc-2n1`, the EC50 in assay [1] was 0.009 µg/mL (≈ 0.0273 µM); in assay [18] it was over 1 µg/mL. The compound also registered a CC50 in assay [2] of over 1 µg/mL. Further, the Selectivity index in assay [3] is over 111; in [19] it was 1.

In assay [1], `COc1cc(OC)c2c(=O)c3cc(N)c(Cl)cc3n(C)c2c1` registered an EC50 of over 100 µg/mL. The CC50 in [2] is over 100 µg/mL. The compound further had a Selectivity index in assay [3] of 1. Moreover, the result in assay [4], in assay [5], in [6], in [7], in assay [8] and in assay [9] was inactive. The result in assay [10], in assay [11], in assay [12], in assay [13], in assay [14] and in assay [15] was inactive. The outcome in [16] and in assay [17] was inactive.

On to `Cn1c2cc(N3CCN(c4ccccn4)CC3)c(N)cc2c(=O)c2c(O)cc(O)cc21`, for which the CC50 in assay [2] was over 100 µg/mL; in [22] it was 21 µg/mL (≈ 50.3 µM). For the same compound, the Selectivity index in assay [3] is on record as over 200; in assay [19] it was over 45. Moreover, the outcome in assay [4], in assay [5], in [6], in assay [7], in assay [8] and in assay [9] was inactive. For the same compound, the outcome in [10], in [11], in assay [12], in [13], in assay [14] and in assay [15] was inactive. In addition, the result in assay [16] and in assay [17] was inactive. The figures for the EC50 in assay [20], in assay [21] and in assay [18] were 2.3 µg/mL (≈ 5.51 µM), 2.01 µg/mL (≈ 4.81 µM) and 2.24 µg/mL (≈ 5.37 µM), respectively.
